Assay outcomes (PubChem BioAssay)
CYP2C9 inhib: blockers of cytochrome P450 2C9 activity – biochemical, luminescence, ADME assay, primary screen; P11712; CYP2C9 Supersomes, luciferin-H conversion; inhibition, % at 5 µM; hit rate 20% among 96,000;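 active = blocking of liver enzyme CYP2C9 beyond about 50% at 5 µM, limit read from the data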
Target sequence (P11712 whole entry, looked up): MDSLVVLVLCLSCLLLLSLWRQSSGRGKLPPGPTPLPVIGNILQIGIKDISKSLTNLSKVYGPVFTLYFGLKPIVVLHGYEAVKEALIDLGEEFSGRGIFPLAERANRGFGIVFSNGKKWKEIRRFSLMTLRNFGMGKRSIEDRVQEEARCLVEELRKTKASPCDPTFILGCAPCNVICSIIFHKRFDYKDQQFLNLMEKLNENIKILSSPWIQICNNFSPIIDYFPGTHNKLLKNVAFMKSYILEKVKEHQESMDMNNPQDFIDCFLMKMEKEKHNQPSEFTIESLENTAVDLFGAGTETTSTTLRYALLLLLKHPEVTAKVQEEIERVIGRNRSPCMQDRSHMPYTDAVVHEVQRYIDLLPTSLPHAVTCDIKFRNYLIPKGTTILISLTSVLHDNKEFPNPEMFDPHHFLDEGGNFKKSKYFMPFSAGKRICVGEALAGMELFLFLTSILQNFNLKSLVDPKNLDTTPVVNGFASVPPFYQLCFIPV
CYP2C19 activ: human CYP2C19 activators, primary screen, biochemical, luminescence | recombinant CYP2C19, luciferin-H EGE luminescence; hits give high values; 0 = fully inhibited enzyme, 1 = untreated enzyme | 96,000 tested, under 10 active | Cytochrome P450 2C19 (Homo sapiens), P33261 | activation factor at 5 µM;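 active = activation factor of at least 2 at 5 µM in the primary screen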
tolC growth inh: growth inhibitors of E. coli tolC mutant, primary screen, strain BW25113 ΔtolC::kan, 384-well; OD615; growth inhibition, % at 10 µM (by protocol); hit rate 2.2% among 65,000; AID 573, 2007;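 active = growth inhibition at or above a cutoff equal to the mean over every tested compound plus 3 SD, cut at about 60% in these data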;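 also: growth measured after 20 h incubation at 37 °C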
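Doses: one dose of 10 µM final / Material: E. coli BW25113 ΔtolC::kan, tolC deletion mutant strain / Buffer or medium: LB with kanamycin 50 µg/mL / Evaluation: percent growth inhibition / Detection: optical density read at 615 nm / Incubation: 37 °C, 20 h exposure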
CYP2C19 inh: blockers of cytochrome P450 2C19 activity – biochemical, luminescence, ADME assay, primary screen | inhibition, % at 5 µM | CYP2C19 Supersomes, luciferin-H EGE luminescence, 30 min | hit rate 21% among 96,000 | P33261;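 active = CYP2C19 inhibition above a set limit at 5 µM in the primary screen, cut at about 50% in these data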
E coli WT exp: growth inhibitors of wild-type E. coli, primary screen, strain BW25113, expanded library, OD600; AID 710, 2007; OD600 absorbance; growth inhibition, % at 100 µM; hit rate 0.15% among 98,000;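 active = growth inhibition above about 50% at one test dose, limit read from the data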;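 also: growth measured after 20 h incubation at 37 °C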
CYP2C9 act: human CYP2C9 activators, primary screen, biochemical, luminescence | Cytochrome P450 2C9 (Homo sapiens), P11712 | recombinant CYP2C9, luciferin-H conversion; hits give high values; factor 1 = untreated enzyme, 0 = blocked | activation factor at 5 µM | hit rate 1.4% among 96,000;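 active = activation factor of 2 or more for CYP2C9 at a 5 µM dose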
Numbers stand for hits; - = inactive; . = no result shown. The list is not random: actives were taken first. Their share in the collection is about 29%.

SMILES	CYP2C9 inhib	CYP2C19 activ	tolC growth inh	CYP2C19 inh	E coli WT exp	CYP2C9 act
O=S(=O)(CCc1nc2ccccc2s1)c1ccc2ccccc2c1	-	-	.	-	-	-
Cn1c(=NC(=O)C2CC2)sc2cccc(F)c21	-	-	-	-	-	-
CCOc1cc(NC(=S)Nc2ccccc2OC)c(OCC)cc1NC(=O)c1ccccc1C	-	-	.	-	-	-
CCn1c(=O)cc(SCC(=O)N2CCN(c3ccccc3F)CC2)c2ccccc21	-	-	.	-	-	2.2
CN(C)S(=O)(=O)c1cccc(C(=O)OCC(=O)N2c3ccccc3NC(=O)C2(C)C)c1	-	-	-	-	-	-
COC(=O)c1cc(OC)c(OC)cc1N=CC1=C(O)CC(C)(C)CC1=O	-	-	-	-	-	-
CCOc1ccc(C(=O)CN2CCN(S(=O)(=O)c3ccc(OC)cc3)CC2)cc1	-	-	-	77	-	-
Cc1ccc(S(=O)(=O)N2CCN(c3nc(C(C)C)c4c(c3C#N)CC(C)(C)OC4)CC2)cc1	95	-	-	68	-	-
COc1ccccc1CNC(=O)C1CC(c2c(Cl)cccc2Cl)=NO1 (stereo not drawn)	-	-	.	84	-	2.2
CCOc1ccc(N/C=C/C(=O)c2ccc3ccccc3c2)c([N+](=O)[O-])c1	-	-	.	-	-	2.1
CCOC(=O)c1sc(NC(=O)C2CCCO2)c(C(=O)OCC)c1C (stereo not drawn)	-	-	-	-	.	-
Cc1cc(=O)[nH]c2c1c(C)nn2-c1ccccc1	-	-	-	-	.	-
CCC(C)(C)C1CCc2c(sc(NC(=O)c3ccoc3C)c2C(N)=O)C1 (stereo not drawn)	-	-	.	-	-	-
O=C(O)c1ccccc1NS(=O)(=O)c1ccc2c3c(cccc13)C(=O)N2	97	-	-	-	-	-
O=P(CCC(F)(F)F)(CCC(F)(F)F)CCC(F)(F)F	-	-	-	-	-	-
CCOc1c(Br)cc(CNc2ccc3c(c2)OCCO3)cc1OC	86	-	.	86	-	-
CCOc1ccc(S(=O)(=O)N(CC(=O)N2CCc3ccccc32)Cc2ccco2)cc1	52	-	-	92	-	-
Cc1ccc(NC(=O)CN2CCC(C(=O)c3ccc4c(c3)OCCO4)CC2)cc1	-	-	.	85	-	-
O=C(Cn1ncc2c1-c1ccccc1OC2)Nc1nc2ccccc2s1	55	-	-	-	-	-
COc1ccc(-c2nc3ccccc3n2Cc2ccccc2)cc1	95.9	-	.	76.2	-	-
CC1(C)OC(=O)C(=CNC(Cc2c[nH]c3ccccc23)C(=O)O)C(=O)O1 (stereo not drawn)	-	-	-	-	-	-
Cc1ccc(N2CC(C(=O)N3CCc4ccccc43)CC2=O)cc1 (stereo not drawn)	-	-	-	-	-	-
CCCCn1c(N)c(Sc2ccc(Cl)cc2)c(=O)[nH]c1=O	-	-	.	-	-	-
COC(=O)C(C#N)c1nc2ccccc2nc1N1CCN(Cc2ccc3c(c2)OCO3)CC1 (stereo not drawn)	-	-	-	50	.	-
Cc1[nH]nc(N=CC2=C(O)CC(C)(C)CC2=O)c1-c1ccccc1	-	-	-	-	-	-
SMILES	CYP2C9 inhib	CYP2C19 activ	tolC growth inh	CYP2C19 inh	E coli WT exp	CYP2C9 act
COc1ccc(-n2ncc3c(N4CCC(C)CC4)ncnc32)cc1	.	.	-	.	.	.
CCC1C(=O)Nc2nc(-c3ccccc3)c(-c3ccccc3)n2N=C1C (stereo not drawn)	-	-	.	-	-	-
Cc1ccc(CNC(=O)C2CC(c3cccc([N+](=O)[O-])c3)=NO2)o1 (stereo not drawn)	-	-	.	-	-	-
COCC(=O)Nc1ccc(N(C)C)cc1	-	-	-	-	-	-
O=C(Nc1cccc(Cl)c1)OCc1cn(-c2ccc(Cl)cc2)nn1	.	.	.	.	-	.
CC(=O)c1ccc(-c2nc3ccccc3n2C)o1	-	-	-	61	-	-
CN1CCc2nc(NC(=O)c3cccc(S(=O)(=O)N4CCc5ccccc54)c3)sc2C1	-	-	-	-	-	-
COc1ccc(C2N(c3ccc(Cl)cc3)C(=O)C3CCCN32)cc1 (stereo not drawn)	-	-	-	52	-	-
